Reference: ChEMBL document CHEMBL5724801, “EUbOPEN Chemogenomics Library - Multiplex” (2024)
Where “and” joins values, the source holds several entries; their conditions need not be identical. Equal entries are not always repeated.

System: U2OS
Assay: Multiplex assay against U2OS
Format: toxicity, cell-based
Conditions: human
Procedure, shortened: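 Compound was added to live cells that had been stained at seeding with Hoechst33342, BioTracker Green Microtubule Cytoskeleton Dye, MitoTracker Red and Annexin V Alexa Fluor 680, and imaging followed on a CQ1 microscope at 37°C and 5% CO2. CellPathfinder machine-learning gating divided cells into Hoechst high-intensity objects or normal cells, normal cells into healthy, pyknosed or fragmented nuclei, and pyknosed cells into mitotic or apoptotic. Tubulin, mitochondrial-mass and membrane-permeability phenotypes are per cents of healthy-nucleus cells.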

[1] = 12 h, 1 µM, compound concentration 1 uM
[2] = 12 h, 10 µM, compound concentration 10 uM
[3] = 24 h, 1 µM, compound concentration 1 uM
[4] = 24 h, 10 µM, compound concentration 10 uM
[5] = 48 h, 1 µM, compound concentration 1 uM
[6] = 48 h, 10 µM, compound concentration 10 uM

O=C(Nc1ccccc1Br)N[C@@H]1CCN(c2ccc(C(F)(F)F)cn2)C1 [SB-705498]
Population Apoptotic (%) [1]: 38.89% and 33.33%
Population Fragmented Nuclei (%) [1]: 1.94% and 6.43%
Population Healthy Nuclei (%) [1]: 84.95% and 83.04%
Population Hoechst High Intensity Objects (%) [1]: 0%
Population Membrane Permeable-Phenotype (%) [1]: 1.14% and 2.82%
Population Mitochondria Different-Phenotype (%) [1]: 0% and 3.52%
Population Mitotic Cells (%) [1]: 61.11% and 66.67%
Population Normal (%) [1]: 100%
Population Pyknosed Nuclei (%) [1]: 13.11% and 10.53%
Population Tubulin-Different-Phenotype (%) [1]: 0.86% and 0%
Total Cell Count [1]: 412 and 171
Population Apoptotic (%) [2]: 43.24% and 36.84%
Population Fragmented Nuclei (%) [2]: 0.5% and 3.7%
Population Healthy Nuclei (%) [2]: 90.35% and 82.22%
Population Hoechst High Intensity Objects (%) [2]: 0%
Population Membrane Permeable-Phenotype (%) [2]: 0.55% and 5.41%
Population Mitochondria Different-Phenotype (%) [2]: 0% and 21.62%
Population Mitotic Cells (%) [2]: 56.76% and 63.16%
Population Normal (%) [2]: 100%
Population Pyknosed Nuclei (%) [2]: 9.16% and 14.07%
Population Tubulin-Different-Phenotype (%) [2]: 1.64% and 3.6%
Total Cell Count [2]: 404 and 135
Population Apoptotic (%) [3]: 45.28% and 27.59%
Population Fragmented Nuclei (%) [3]: 2.03% and 4.69%
Population Healthy Nuclei (%) [3]: 88.17% and 81.69%
Population Hoechst High Intensity Objects (%) [3]: 0.18% and 0%
Population Membrane Permeable-Phenotype (%) [3]: 0.21% and 2.87%
Population Mitochondria Different-Phenotype (%) [3]: 0% and 10.34%
Population Mitotic Cells (%) [3]: 54.72% and 72.41%
Population Normal (%) [3]: 99.82% and 100%
Population Pyknosed Nuclei (%) [3]: 9.8% and 13.62%
Population Tubulin-Different-Phenotype (%) [3]: 0.84% and 0%
Total Cell Count [3]: 542 and 213
Population Apoptotic (%) [4]: 39.24% and 21.05%
Population Fragmented Nuclei (%) [4]: 0.86% and 1.8%
Population Healthy Nuclei (%) [4]: 85.49% and 86.83%
Population Hoechst High Intensity Objects (%) [4]: 0%
Population Membrane Permeable-Phenotype (%) [4]: 1.82% and 4.14%
Population Mitotic Cells (%) [4]: 60.76% and 78.95%
Population Normal (%) [4]: 100%
Population Pyknosed Nuclei (%) [4]: 13.64% and 11.38%
Population Tubulin-Different-Phenotype (%) [4]: 2.83% and 1.38%
Population Apoptotic (%) [5]: 41.75% and 51.28%
Population Fragmented Nuclei (%) [5]: 3.31% and 2.67%
Population Healthy Nuclei (%) [5]: 86.67% and 86.93%
Population Hoechst High Intensity Objects (%) [5]: 0%
Population Membrane Permeable-Phenotype (%) [5]: 0.9% and 2.76%
Population Mitochondria Different-Phenotype (%) [5]: 0% and 4.29%
Population Mitotic Cells (%) [5]: 58.25% and 48.72%
Population Normal (%) [5]: 100%
Population Pyknosed Nuclei (%) [5]: 10.02% and 10.4%
Population Tubulin-Different-Phenotype (%) [5]: 0.9% and 0.92%
Total Cell Count [5]: 1028 and 375
Population Apoptotic (%) [6]: 52.22% and 32.26%
Population Fragmented Nuclei (%) [6]: 1.85% and 1.83%
Population Healthy Nuclei (%) [6]: 89.37% and 86.81%
Population Hoechst High Intensity Objects (%) [6]: 0.1% and 0%
Population Membrane Permeable-Phenotype (%) [6]: 1.09% and 4.64%
Population Mitochondria Different-Phenotype (%) [6]: 0.22% and 8.02%
Population Mitotic Cells (%) [6]: 47.78% and 67.74%
Population Normal (%) [6]: 99.9% and 100%
Population Pyknosed Nuclei (%) [6]: 8.78% and 11.36%
Population Tubulin-Different-Phenotype (%) [6]: 2.07% and 1.27%

CC(C)CC(=O)Nc1cncc(-c2ccc3[nH]nc(-c4nc5c(-c6cccc(F)c6)cncc5[nH]4)c3c2)c1 [LORECIVIVINT]
Population Apoptotic (%) [1]: 45.16% and 22.22%
Population Fragmented Nuclei (%) [1]: 2.6% and 2.94%
Population Healthy Nuclei (%) [1]: 88.44% and 83.82%
Population Hoechst High Intensity Objects (%) [1]: 0%
Population Membrane Permeable-Phenotype (%) [1]: 5.23% and 5.26%
Population Mitotic Cells (%) [1]: 54.84% and 77.78%
Population Normal (%) [1]: 100%
Population Pyknosed Nuclei (%) [1]: 8.96% and 13.24%
Population Tubulin-Different-Phenotype (%) [1]: 7.84% and 9.65%
Total Cell Count [1]: 346 and 136
Population Apoptotic (%) [2]: 60.48% and 43.06%
Population Fragmented Nuclei (%) [2]: 3.46% and 6.63%
Population Healthy Nuclei (%) [2]: 55.31% and 53.59%
Population Hoechst High Intensity Objects (%) [2]: 0%
Population Membrane Permeable-Phenotype (%) [2]: 4.46% and 6.19%
Population Mitochondria Different-Phenotype (%) [2]: 0% and 2.06%
Population Mitotic Cells (%) [2]: 39.52% and 56.94%
Population Normal (%) [2]: 100%
Population Pyknosed Nuclei (%) [2]: 41.23% and 39.78%
Population Tubulin-Different-Phenotype (%) [2]: 8.04% and 1.03%
Total Cell Count [2]: 405 and 181
Population Apoptotic (%) [3]: 65.71% and 37.04%
Population Fragmented Nuclei (%) [3]: 3.06% and 4.14%
Population Healthy Nuclei (%) [3]: 87.22% and 77.24%
Population Hoechst High Intensity Objects (%) [3]: 0.28% and 0%
Population Membrane Permeable-Phenotype (%) [3]: 2.87% and 3.57%
Population Mitotic Cells (%) [3]: 34.29% and 62.96%
Population Normal (%) [3]: 99.72% and 100%
Population Pyknosed Nuclei (%) [3]: 9.72% and 18.62%
Population Tubulin-Different-Phenotype (%) [3]: 5.73% and 4.46%
Total Cell Count [3]: 361 and 145
Population Apoptotic (%) [4]: 54.77% and 33.33%
Population Fragmented Nuclei (%) [4]: 3.76% and 6.3%
Population Healthy Nuclei (%) [4]: 39.53% and 38.24%
Population Hoechst High Intensity Objects (%) [4]: 0%
Population Membrane Permeable-Phenotype (%) [4]: 4.17% and 5.49%
Population Mitochondria Different-Phenotype (%) [4]: 0.6% and 2.2%
Population Mitotic Cells (%) [4]: 45.23% and 66.67%
Population Normal (%) [4]: 100%
Population Pyknosed Nuclei (%) [4]: 56.71% and 55.46%
Population Tubulin-Different-Phenotype (%) [4]: 10.12% and 3.3%
Total Cell Count [4]: 425 and 238
Population Apoptotic (%) [5]: 60.87% and 57%
Population Fragmented Nuclei (%) [5]: 5.63% and 2.11%
Population Healthy Nuclei (%) [5]: 42.54% and 27.46%
Population Hoechst High Intensity Objects (%) [5]: 0%
Population Membrane Permeable-Phenotype (%) [5]: 3.31% and 7.69%
Population Mitochondria Different-Phenotype (%) [5]: 0% and 12.82%
Population Mitotic Cells (%) [5]: 39.13% and 43%
Population Normal (%) [5]: 100%
Population Pyknosed Nuclei (%) [5]: 51.83% and 70.42%
Population Tubulin-Different-Phenotype (%) [5]: 7.95% and 10.26%
Total Cell Count [5]: 355 and 142
Population Apoptotic (%) [6]: 66.91% and 37.27%
Population Fragmented Nuclei (%) [6]: 5.11% and 2.77%
Population Healthy Nuclei (%) [6]: 33.11% and 33.6%
Population Hoechst High Intensity Objects (%) [6]: 0%
Population Membrane Permeable-Phenotype (%) [6]: 5.37% and 9.41%
Population Mitochondria Different-Phenotype (%) [6]: 1.34% and 1.18%
Population Mitotic Cells (%) [6]: 33.09% and 62.73%
Population Normal (%) [6]: 100%
Population Pyknosed Nuclei (%) [6]: 61.78% and 63.64%
Total Cell Count [6]: 450 and 253

CCCC(CCC)C(=O)O [VALPROIC ACID]
Population Apoptotic (%) [1]: 72% and 66%
Population Fragmented Nuclei (%) [1]: 28% and 14%
Population Healthy Nuclei (%) [1]: 63% and 77%
Population Hoechst High Intensity Objects (%) [1]: 6% and 2%
Population Membrane Permeable-Phenotype (%) [1]: 9% and 8%
Population Mitochondria Different-Phenotype (%) [1]: 7% and 3%
Population Mitotic Cells (%) [1]: 27% and 33%
Population Normal (%) [1]: 93% and 97%
Population Pyknosed Nuclei (%) [1]: 8%
Population Tubulin-Different-Phenotype (%) [1]: 8% and 6%
Population Apoptotic (%) [2]: 77% and 85%
Population Fragmented Nuclei (%) [2]: 30% and 21%
Population Healthy Nuclei (%) [2]: 66% and 70%
Population Hoechst High Intensity Objects (%) [2]: 4% and 0%
Population Membrane Permeable-Phenotype (%) [2]: 6% and 4%
Population Mitochondria Different-Phenotype (%) [2]: 3% and 4%
Population Mitotic Cells (%) [2]: 22% and 14%
Population Normal (%) [2]: 95% and 100%
Population Pyknosed Nuclei (%) [2]: 3% and 7%
Population Tubulin-Different-Phenotype (%) [2]: 4%
Population Apoptotic (%) [3]: 84% and 100%
Population Fragmented Nuclei (%) [3]: 24% and 17%
Population Healthy Nuclei (%) [3]: 66% and 74%
Population Hoechst High Intensity Objects (%) [3]: 6% and 3%
Population Membrane Permeable-Phenotype (%) [3]: 9%
Population Mitochondria Different-Phenotype (%) [3]: 6% and 2%
Population Mitotic Cells (%) [3]: 16% and 0%
Population Normal (%) [3]: 93% and 96%
Population Pyknosed Nuclei (%) [3]: 8%
Population Tubulin-Different-Phenotype (%) [3]: 9% and 7%
Population Apoptotic (%) [4]: 83% and 100%
Population Fragmented Nuclei (%) [4]: 25% and 17%
Population Healthy Nuclei (%) [4]: 71% and 78%
Population Hoechst High Intensity Objects (%) [4]: 2% and 0%
Population Membrane Permeable-Phenotype (%) [4]: 4% and 8%
Population Mitochondria Different-Phenotype (%) [4]: 3% and 4%
Population Mitotic Cells (%) [4]: 16% and 0%
Population Normal (%) [4]: 97% and 100%
Population Pyknosed Nuclei (%) [4]: 3% and 4%
Population Tubulin-Different-Phenotype (%) [4]: 3% and 5%
Population Apoptotic (%) [5]: 76% and 91%
Population Fragmented Nuclei (%) [5]: 20% and 16%
Population Healthy Nuclei (%) [5]: 69% and 72%
Population Hoechst High Intensity Objects (%) [5]: 3%
Population Membrane Permeable-Phenotype (%) [5]: 7% and 8%
Population Mitochondria Different-Phenotype (%) [5]: 5%
Population Mitotic Cells (%) [5]: 23% and 8%
Population Normal (%) [5]: 96%
Population Pyknosed Nuclei (%) [5]: 9% and 11%
Population Tubulin-Different-Phenotype (%) [5]: 5% and 6%
Population Apoptotic (%) [6]: 91% and 93%
Population Fragmented Nuclei (%) [6]: 20%
Population Healthy Nuclei (%) [6]: 71%
Population Hoechst High Intensity Objects (%) [6]: 2% and 1%
Population Membrane Permeable-Phenotype (%) [6]: 3% and 9%
Population Mitochondria Different-Phenotype (%) [6]: 2%
Population Mitotic Cells (%) [6]: 8% and 6%
Population Normal (%) [6]: 97% and 98%
Population Pyknosed Nuclei (%) [6]: 7%
Population Tubulin-Different-Phenotype (%) [6]: 1% and 4%
